Sampled rows, rich in hits. Any-hit rate of the full collection: about 4.3%.
TAAR1 ag: human TAAR1 agonists, primary screen, Fluo-8 calcium fluorescence, CHO RD-HGA16 cells; vehicle wells 0%, saturating PEA agonist 100%; activation, % at 3 µM; 360,000 tested, 0.99% active; Trace amine-associated receptor 1 (Homo sapiens), Q96RJ0;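 active means activation above the mean activation of all test compounds in the run plus 3 SD, cut at about 38% in these data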
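System: CHO-derived RD-HGA16 cells with stable Gα16 and human TAAR1. Times: 17-24 h plating, Fluo-8 75 min 37 °C, 30 min RT. Measured by: calcium-sensitive Fluo-8 signal, excitation 470-495, emission 515-575 nm. Read-out basis: % activation relative to PEA EC100 response. Control set: DMSO and PEA EC100. Repeats: no replicates (n 1).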
OX1R antag-1: OX1R (HCRTR1) antagonists, primary screen, fluorescence, CHO/OX1R cells, Fluo-8 calcium, orexin A. AID 434989, 2010. Fluo-8 calcium fluorescence. 330,000 tested, 0.43% active. inhibition, % at 5 µM;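 active means inhibition above its plate's threshold, mean inhibition of all tested compounds on the plate plus 3 SD, cut at about 37% in these data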
Target sequence (O43613 whole entry, looked up): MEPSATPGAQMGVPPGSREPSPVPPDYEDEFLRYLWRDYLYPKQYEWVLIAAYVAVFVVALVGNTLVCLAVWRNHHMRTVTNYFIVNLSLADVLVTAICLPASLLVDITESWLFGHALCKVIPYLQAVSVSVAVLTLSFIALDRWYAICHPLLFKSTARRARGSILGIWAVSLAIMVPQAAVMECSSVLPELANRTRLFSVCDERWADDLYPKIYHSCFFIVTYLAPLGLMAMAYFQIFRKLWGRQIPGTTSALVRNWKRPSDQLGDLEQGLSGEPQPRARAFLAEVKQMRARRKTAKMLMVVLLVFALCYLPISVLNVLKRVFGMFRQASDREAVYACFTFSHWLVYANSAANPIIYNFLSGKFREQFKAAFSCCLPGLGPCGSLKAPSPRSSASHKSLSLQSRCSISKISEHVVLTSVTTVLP
TAAR1 antagonist: human TAAR1 antagonists, primary screen, Fluo-8 calcium fluorescence, CHO RD-HGA16 cells; Trace amine-associated receptor 1 (Homo sapiens), Q96RJ0; antagonist; inhibition, % at 3 µM; 360,000 tested, 1.5% active;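 active means inhibition above a per-plate cutoff, the mean inhibition of test compounds on that plate plus 3 SD, cut at about 49% in these data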
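Test system – hTAAR1-expressing CHO RD-HGA16 cells, Gα16-coupled · Reagent – β-PEA at EC80 concentration, post-compound challenge · Compound dosing – 3 µM, single point · Timing – 140 s kinetic read after compound, 140 s after agonist · Detection – Fluo-8 intracellular calcium dye fluorescence, real-time kinetic reads · Control set – DMSO and EC80 PEA controls · Repeats – n of 1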
OX1R antag-2: antagonists of human orexin 1 receptor (OX1R) | OX1R-expressing cells, FRET antagonist read-out | 330,000 tested, 1.8% active | Orexin/Hypocretin receptor type 1 (Homo sapiens), O43613 | inhibition, % at 6.6 µM; in the data active means inhibition mostly above about 38%, no sharp cut-off; inactive means mostly below about 40%
CHO parental Ca: ATP-evoked calcium signal inhibitors, parental CHO, primary screen, counter-screen for OX1R antagonist project, cell-based, fluorescence, Fluo-8 calcium dye | parental CHO-K1, ATP-induced calcium, Fluo-8 fluorescence | 330,000 tested, 0.63% active | AID 463079, 2010 | inhibition, % at 5.6 µM;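 active means inhibition above that plate's mean sample inhibition plus 3 SD, cut at about 26% in these data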
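Assay system: untransfected parental CHO cell line. Also added: ATP agonist challenge. Dosing: one dose, 5.6 µM nominal. Measured by: Fluo-8 fluorescence. Read-out: % inhibition. Benchmarks: ATP wells versus no-ATP DMSO wells. Repeats: no replicates.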
GalR3 antagonist: GalR3 antagonists in HEK293 cells, primary screen, cell-based, fluorescence readout; Galanin receptor type 3 (Homo sapiens), O60755; HEK293 GalR3-CNG cAMP membrane potential fluorescence; galR3 body fused to GalR1 C-terminus; inhibition, % at 3 µM; 360,000 tested, 0.44% active;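 active means inhibition above the screen-wide average plus 3 SD, cut at about 13% in these data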;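 further: forskolin and galanin both at EC90 stimulate the cells; cAMP rise reported by CNG channel membrane potential dye signal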
Target sequence (O60755 1-299 limits assumed): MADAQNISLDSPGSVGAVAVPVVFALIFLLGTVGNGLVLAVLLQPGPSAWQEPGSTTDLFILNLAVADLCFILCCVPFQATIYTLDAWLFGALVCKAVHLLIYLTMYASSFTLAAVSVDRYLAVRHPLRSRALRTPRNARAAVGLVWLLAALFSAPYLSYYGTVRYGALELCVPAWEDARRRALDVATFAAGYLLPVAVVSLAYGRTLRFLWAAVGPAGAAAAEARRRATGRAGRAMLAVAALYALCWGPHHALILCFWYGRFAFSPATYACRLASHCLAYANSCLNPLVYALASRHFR
Large screens that a line does not name were inactive.

Cc1ccc2nc3c(cc(C(N)=S)c(=N)n3CCCOC(C)C)c(=O)n2c1	OX1R antag-2 47
CCn1ncc(C2=NOC(C(=O)NCCc3ccccc3)C2)c1C (stereo not drawn)	TAAR1 ag 61
COCCC(=O)N1CCC(Oc2ccc(C(=O)NCCC3=CCCCC3)cc2)CC1	none
CCCOC(c1ccccc1)(c1ccccc1)C(Oc1nc(C)cc(C)n1)C(=O)O (stereo not drawn)	none
COc1cccc(Nc2nn3c(=O)c4ccccc4nc3s2)c1	OX1R antag-2 39 (no result: TAAR1 ag, TAAR1 antagonist, GalR3 antagonist)
O=C1c2ccc3c4c(ccc(c24)C(=O)N1NC(=O)C(F)(F)F)CC3	none
C=CCN=C1NC(c2cccc(C(F)(F)F)c2)C(C(=O)OC)=C(C)N1Cc1ccccc1C(F)(F)F (stereo not drawn)	none (no result: OX1R antag-1, OX1R antag-2, CHO parental Ca)
CCCc1cc(C(=O)Nc2cccc(Cl)c2C)no1	none
Cn1cc(CCOCc2ccc(Br)cc2)c2ccccc21	none (no result: OX1R antag-1, OX1R antag-2, CHO parental Ca)
Clc1ccc2c(N/N=C/c3ccc(Br)cc3)ccnc2c1	CHO parental Ca 49
COc1ccc(N=Nc2ccc(O)c3ncccc23)cc1	CHO parental Ca 51
COc1ccc(OC)c(NC(=O)CN(Cc2ccc(F)cc2)C2CCCCC2)c1	CHO parental Ca 44.7
Cc1ccc([N+](=O)[O-])cc1S(=O)(=O)Nc1cccc(S(=O)(=O)Nc2ccccc2C(=O)O)c1	none
CCCCCCn1cc(CN2CC(N3CCN(C4CCN(C)CC4)CC3)CS2(=O)=O)nn1 (stereo not drawn)	none (no result: OX1R antag-1, OX1R antag-2, CHO parental Ca)
Nc1nnc(CC(=O)N/N=C/c2ccc([N+](=O)[O-])cc2)s1	OX1R antag-2 75.1
CCn1c2ccccc2c2nnc(SCCCn3c(=O)[nH]c4ccccc43)nc21	OX1R antag-2 35.5 (no result: TAAR1 ag, TAAR1 antagonist, GalR3 antagonist)
CCCN1CCCCC(NC(=O)c2ccc(C)cc2C)C1=O (stereo not drawn)	none (no result: OX1R antag-1, OX1R antag-2, CHO parental Ca)
Cc1c(C(=O)NCc2cccc(C(F)(F)F)c2)sc(=O)n1Cc1ccc(C(=O)N(C)C)cc1	none (no result: OX1R antag-1, OX1R antag-2, CHO parental Ca)
Cc1cc(NC(=O)Cc2cn(Cc3ccccc3)c3ccccc23)ccc1Oc1cccnc1	none (no result: OX1R antag-1, OX1R antag-2, CHO parental Ca)
CCOc1ccc(CCN2C(=S)N([C@@H](Cc3ccc(O)cc3)CN3CCC[C@@H]3CN3C(=S)NC[C@@H]3Cc3ccccc3)C[C@@H]2Cc2ccc(O)cc2)cc1	none (no result: OX1R antag-1, OX1R antag-2, CHO parental Ca)
CCOC(=O)[C@]12CCCC=C1N(CCc1ccc(OC)c(OC)c1)C(=O)[C@H](CC(=O)NCCc1ccccc1OC)C2	TAAR1 ag 46 (no result: OX1R antag-1, OX1R antag-2, CHO parental Ca)
COc1cc2nc(N(CCCN(C)C)C(=O)c3ccc(S(=O)(=O)N4CCc5ccccc5C4)cc3)sc2cc1OC	none
COc1ccccc1NC(=O)C1CCCN(S(=O)(=O)c2cccc3nsnc23)C1 (stereo not drawn)	none
CCn1c2ccccc2c2cc(N=C3SC(CC(=O)Nc4ccccc4OC)C(=O)N3C)ccc21 (stereo not drawn)	none
COCCn1c(SCC(=O)N2CCCc3ccccc32)nc2ccccc2c1=O	OX1R antag-2 53.0
Clc1ccc(Cn2ncc3c(N4CCCCC4)ncnc32)c(Cl)c1	TAAR1 antagonist 77.8
CN(C)S(=O)(=O)c1ccc(N2CCCC2)c(C(=O)OCC(=O)NC2(C#N)CCCCC2)c1	none (no result: TAAR1 ag, TAAR1 antagonist, GalR3 antagonist)
COc1ccccc1C1OC2=C(Nc3ccc([N+](=O)[O-])cc3N2)C1=O (stereo not drawn)	OX1R antag-2 43
CCOC(=O)N1CCN(C2OC(=O)c3ccccc32)CC1 (stereo not drawn)	TAAR1 ag 38
CN(C)S(=O)(=O)c1cccc(NC(=O)c2ccc(COc3ccccc3)cc2)c1	TAAR1 antagonist 76.9, CHO parental Ca 55.9
COCCN(C(=S)Nc1cccc(C)c1)C(C)c1cccs1 (stereo not drawn)	none
CC(=NO)C1CCC2C3CCC4=CC(=NO)CCC4(C)C3C(O)CC12C (stereo not drawn)	TAAR1 antagonist 66.5 (no result: OX1R antag-1, OX1R antag-2, CHO parental Ca)
O=C(Nc1ccc(Cl)cc1)c1ccc2snnc2c1	none (no result: GalR3 antagonist)
COC(=O)CN1C(=O)N/C(=C/c2cc(OC)c(OC)cc2C)C1=O	none
COc1ccc(CN(C(=O)CN2C(=O)COc3ccccc32)C2CCCC2)c(OC)c1	OX1R antag-2 58
CN1CCN(C(=O)C(=O)c2cn(CC(=O)N3CCCCCC3)c3ccccc23)CC1	none (no result: OX1R antag-1, OX1R antag-2, CHO parental Ca)
COc1ccc(-n2sc3ccc(F)cc3c2=O)cc1	TAAR1 ag 50, CHO parental Ca 65
N=c1oc2cc(O)ccc2cc1C(=O)Nc1ccc(F)cc1	none
O=C(Nc1nc2c(s1)CN(Cc1ccccc1)CC2)c1cccc(S(=O)(=O)N2CCc3ccccc32)c1	TAAR1 ag 38
O=C(O)[C@@H]1CSC2c3ccccc3C(=O)N21 (stereo partly drawn)	none
Cc1ccc(NC(=O)c2nc(S(=O)(=O)Cc3ccccc3C)ncc2Cl)cc1C	CHO parental Ca 40
Cc1nc(C)c(-c2csc(Nc3ccccn3)n2)s1	none
COc1cc(/C=C(\C#N)c2nc3ccc(C)cc3[nH]2)cc([N+](=O)[O-])c1O	none (no result: OX1R antag-1, OX1R antag-2, CHO parental Ca)
CCOc1ccc2nc(N(CCCN(C)C)C(=O)c3ccc(S(=O)(=O)N4CCc5ccccc5C4)cc3)sc2c1	TAAR1 ag 43
O=C(NCc1ccco1)c1ccc2nc3sc4c(c3c(=O)n2c1)CCCC4	OX1R antag-2 87 (no result: TAAR1 ag, TAAR1 antagonist, GalR3 antagonist)
O=C(CSc1nc2ccccc2c(=O)n1-c1ccccc1)N1CCc2ccccc2C1	OX1R antag-2 54.7
CO[C@@H]1CN(C)C(=O)c2cc(NC(=O)Nc3cc(F)ccc3F)ccc2OC[C@H](C)N(C(=O)c2cnccn2)C[C@@H]1C	none (no result: OX1R antag-1, OX1R antag-2, CHO parental Ca)
COc1cc(/C=C2\CCCc3c2nc2ccccc2c3C(=O)O)cc(OC)c1O	none
COc1cccc(C(=O)Nc2cc(C)c3c(=O)oc4ccccc4c3n2)c1	OX1R antag-2 44.8
O=C(O)c1cccc(-c2csc(C(O)c3ccccc3)n2)c1 (stereo not drawn)	none (no result: OX1R antag-1, OX1R antag-2, CHO parental Ca)
COc1ccccc1Nc1ncccc1C(=O)NCc1ccccc1	OX1R antag-2 75.3
O=C(Nc1ccc(Cl)cc1)N[C@@H]1CC[C@H](CCNS(=O)(=O)c2ccccc2F)O[C@@H]1CO	none (no result: OX1R antag-1, OX1R antag-2, CHO parental Ca)
N#C/C(=C/c1ccc(N2CCOCC2)o1)c1nc2ccccc2[nH]1	TAAR1 ag 49
O=C(CCCc1nc(-c2ccc(Cl)cc2)no1)NC1CCCC1	CHO parental Ca 48.2

Screens as filed in PubChem BioAssay.
